Results taken from ChEMBL document CHEMBL1139714, “Effects of alpha-substitutions on structure and biological activity of anticancer chalcones” (Bioorg Med Chem Lett, 2006).

Each molecule was assayed against Tubulin (assay: Inhibition of tubulin). Settings: not given.
Type: protein-complex assay, Homo sapiens

SMILES	IC50 [µM]
COc1ccc(/C=C(\F)C(=O)c2cc(OC)c(OC)c(OC)c2)cc1O	0.6
COc1ccc(/C=C(\F)C(=O)c2cc(OC)c(OC)c(OC)c2)cc1	4.6
COc1ccc(/C=C(\C)C(=O)c2cc(OC)c(OC)c(OC)c2)cc1O	1.8
COc1ccc(/C=C/C(=O)c2cc(OC)c(OC)c(OC)c2)cc1O	10

The molecules below were run on K562 (assay: Cytotoxicity against human K562 cells after 5 days by MTT assay). Settings: K562, 120 h.
Type: cell-based
Procedure, shortened: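 K562 human chronic myelogenous leukaemia cells were cultured at 37 °C with drug for 5 days, and growth was read by MTT assay. IC50 was taken as the concentration giving 50% inhibition of cell growth.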

SMILES	IC50 [µM]
COc1ccc(/C=C(\F)C(=O)c2cc(OC)c(OC)c(OC)c2)cc1F	0.77
COc1ccc(/C=C(\F)C(=O)c2cc(OC)c(OC)c(OC)c2)cc1O	0.0137
COc1ccc(/C=C(\F)C(=O)c2cc(OC)c(OC)c(OC)c2)cc1	0.39
COc1ccc(/C=C(\F)C(=O)c2cc(OC)c(OC)c(OC)c2)c(F)c1	1.19
COc1cc(C(=O)/C(C#N)=C/c2ccc(OC)c(OC)c2OC)cc(OC)c1OC	> 10
COc1cc(C(=O)/C(C#N)=C/c2ccc(C(F)(F)F)cc2)cc(OC)c1OC	> 10
COc1ccc(/C=C(\C#N)C(=O)c2cc(OC)c(OC)c(OC)c2)cc1Br	> 10
COc1ccc(/C=C(\C#N)C(=O)c2cc(OC)c(OC)c(OC)c2)cc1F	> 10
CCOC(=O)/C(=C/c1ccc(OC)c(O[Si](C)(C)C(C)(C)C)c1)C(=O)c1cc(OC)c(OC)c(OC)c1	4.29
CCOC(=O)/C(=C/c1ccc(OC)c(OC)c1)C(=O)c1cc(OC)c(OC)c(OC)c1	> 10
COc1ccc(/C=C(\F)C(=O)c2cc(OC)c(OC)c(OC)c2)cc1Br	6
COc1ccc(/C=C(\F)C(=O)c2cc(OC)c(OC)c(OC)c2)cc1OC	1.21
COc1cc(C(=O)/C(F)=C/c2ccc(OC)c(OC)c2OC)cc(OC)c1OC	10
CCOC(=O)/C(=C/c1ccc(OC)c(OC)c1OC)C(=O)c1cc(OC)c(OC)c(OC)c1	> 10
COc1cc(C(=O)/C(F)=C/c2ccc3c(c2)OCO3)cc(OC)c1OC	0.8
COc1ccc(/C=C(\C#N)C(=O)c2cc(OC)c(OC)c(OC)c2)cc1O[Si](C)(C)C(C)(C)C	> 10
COc1ccc(/C=C(\C#N)C(=O)c2cc(OC)c(OC)c(OC)c2)c(F)c1	> 10
COc1ccc(/C=C(\C#N)C(=O)c2cc(OC)c(OC)c(OC)c2)cc1O	4.2
COc1ccc(/C=C(\C#N)C(=O)c2cc(OC)c(OC)c(OC)c2)cc1	> 10
COc1cc(C(=O)/C(C#N)=C/c2ccc3c(c2)OCO3)cc(OC)c1OC	> 10
CCOC(=O)/C(=C/c1ccc(OC)cc1)C(=O)c1cc(OC)c(OC)c(OC)c1	> 10
CCOC(=O)/C(=C\c1ccc(OC)c(O)c1)C(=O)c1cc(OC)c(OC)c(OC)c1	0.87
COc1ccc(/C=C(\C#N)C(=O)c2cc(OC)c(OC)c(OC)c2)cc1OC	> 10
